The text below walks through data of publication PMC7870562 (Bioorganic chemistry, 2020).

For experiment [1], the system named is UWBCC1 cells. Briefly: MTT cytotoxicity / cell viability assay, UWBCC1. The experiment is classed as cell-based, human. The note with it: for IC50: Homo sapiens, 48 h; for selectivity index: IC50 HaCaT / IC50 UWBCC1. In a few lines:
(§1)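 Cells in 5–10% FBS/DMEM were seeded at 5×10³ per well, refed at 24 h and grown to 70% confluence. They were treated for 48 h at 37°C, 5% CO2 with two-fold serial dilutions of test compound in DMSO (≤0.1%), […], in 8–10 repeats. After MTT, absorbance was read at 562 nm. Viability was expressed relative to DMSO controls and IC50 derived by nonlinear regression. Data are mean ± SD of ≥5 independent experiments in octuplicates.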

Experiment [2] has as its target CDK2/Cyclin A (Homo sapiens, UniProt P24941). Briefly: In vitro kinase activity assay. The note with it: 10-dose, three-fold serial dilution from 100 μM. The experiment is classed as biochemical. In a few lines:
(§2)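 Kinase profiling was run at Reaction Biology. IC50 values came from 10-dose mode, three-fold serial dilutions starting at 100 μM. Reference inhibitors were co-assayed at 1 and 10 μM.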

Experiment [3] concerns the target mTOR/FRAP1 (Homo sapiens, UniProt P42345). Briefly: In vitro kinase activity assay. It is filed as biochemical. The note with it: for IC50: mTOR/FRAP1 IC50, 10-dose, three-fold serial dilution from 100 μM. In a few lines:
as §2

Experiment [4] deals with Melanocyte. Kind of experiment: MTT cytotoxicity / cell viability assay, normal melanocytes. The experiment is classed as cell-based. The note with it: Homo sapiens, 48 h. In a few lines: as §1
In experiment [5] the target is CDK2/Cyclin E (Homo sapiens, UniProt P24941). Kind of experiment: In vitro kinase activity assay. It is filed as biochemical. The note with it: 10-dose, three-fold serial dilution from 100 μM. In a few lines:
as §2

Experiment [6] deals with A375 cells. Kind of experiment: MTT cytotoxicity / cell viability assay, A375. It is filed as cell-based, human. The note with it: for IC50: Homo sapiens, A-375, 48 h; for selectivity index: IC50 melanocytes / IC50 A375. In short, it runs like this: as §1
Experiment [7] relates to HaCaT. Briefly: MTT cytotoxicity / cell viability assay, HaCaT keratinocytes. It is filed as cell-based. The note with it: Homo sapiens, 48 h. In a few lines:
as §1

For experiment [8], the target named is c-Kit (Homo sapiens, UniProt P10721). Briefly: In vitro kinase activity assay. The experiment is classed as biochemical. In a few lines:
as §2

In experiment [9] the test system is A431 cells. Kind of experiment: MTT cytotoxicity / cell viability assay, A431. The note with it: for IC50: Homo sapiens, A-431, 48 h; for selectivity index: IC50 HaCaT / IC50 A431. It is filed as cell-based, human. In short, it runs like this:
as §1

In experiment [10] the test system is SK-Mel-28 cells. Kind of experiment: MTT cytotoxicity / cell viability assay, SK-Mel-28. It is filed as cell-based, human. The note with it: for IC50: Homo sapiens, SK-MEL-28, 48 h; for selectivity index: IC50 melanocytes / IC50 SK-Mel-28. In short, it runs like this:
as §1

The test system of experiment [11] is A431 cells. Kind of experiment: DAPI staining of apoptotic nuclei, A431. It is filed as cell-based, human. In a few lines:
(§3)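 Equal numbers of cells were seeded in T-25 flasks and exposed to test compound at different concentrations for 36 h. Cells were PBS-washed, stained with DAPI in PBS and imaged by fluorescence microscopy at 10x and 1.6×10x. Apoptotic nuclei were scored by morphology and expressed as percentage of cells.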

Experiment [12] has as its system A375 cells. Kind of experiment: DAPI staining of apoptotic nuclei, A375. It is filed as cell-based, human. In a few lines: as §3
Experiment [13] relates to A375 and A431 cells. Kind of experiment: Scratch wound healing assay. It is filed as cell-based, human. The note with it: A375 and A431, ½IC50, IC50, 2×IC50, 48 h; for inhibition of wound closure: vs untreated controls. In short, it runs like this: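 Confluent A375 or A431 monolayers in complete DMEM received two parallel scratches made with a 200-μL pipette tip, then were washed. Wells were treated at ½IC50, IC50 or 2×IC50 for 48 h. Wound area was measured by image analysis as a percentage of the initial cell-free area versus 0 h and 48 h controls. Data are mean ± SD of three independent experiments; one-way ANOVA with Dunn's test.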

In experiment [14] the test system is A375 and A431 cells. Briefly: Western blot analysis of apoptosis, cell cycle and c-Kit markers. The experiment is classed as cell-based, human. The note with it: A375 and A431, IC50 and 2×IC50, 48 h. In a few lines: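 Cells were plated at 3×10⁵ overnight and treated at 0, IC50 or 2×IC50 (<0.1% DMSO) for 48 h. Lysates were made in ice-cold RIPA with protease/phosphatase inhibitors and PMSF (15 min), then run on SDS-PAGE. Blots were probed with primary antibodies at 1:250–1:1000 and HRP secondary at 1:2000. Bands were normalized to β-actin, GAPDH or Rab11 and given as % expression; three independent experiments, one-way ANOVA with Dunn's test.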
Background: In western blotting, separated proteins are transferred to a membrane and probed.

The test system of experiment [15] is A375 and A431 cells. Kind of experiment: Colony formation assay. It is filed as cell-based, human. The note with it: A375 and A431, ½IC50, IC50, 2×IC50, concentration-dependent. In short, it runs like this: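 DMSO ≤0.1% v/v was the vehicle control. Cells were trypsinized and ~1000 reseeded per 10-cm2 plate, then grown 10–14 days drug-free at 37°C, 5% CO2, with medium renewed every 2–3 days. Colonies were stained with 0.5% Gentian violet in ~64% methanol/4% paraformaldehyde. Results are percent of control, mean ± SD of three independent experiments.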

Setting [16] is: A431, treated 36 hours at ½IC50.
Setting [17] is: A375, treated 36 hours at ½IC50.

By IC50 is commonly meant the midpoint of a concentration-inhibition curve. Higher therefore signals weaker potency.

Sequence of c-Kit (P10721 26-976): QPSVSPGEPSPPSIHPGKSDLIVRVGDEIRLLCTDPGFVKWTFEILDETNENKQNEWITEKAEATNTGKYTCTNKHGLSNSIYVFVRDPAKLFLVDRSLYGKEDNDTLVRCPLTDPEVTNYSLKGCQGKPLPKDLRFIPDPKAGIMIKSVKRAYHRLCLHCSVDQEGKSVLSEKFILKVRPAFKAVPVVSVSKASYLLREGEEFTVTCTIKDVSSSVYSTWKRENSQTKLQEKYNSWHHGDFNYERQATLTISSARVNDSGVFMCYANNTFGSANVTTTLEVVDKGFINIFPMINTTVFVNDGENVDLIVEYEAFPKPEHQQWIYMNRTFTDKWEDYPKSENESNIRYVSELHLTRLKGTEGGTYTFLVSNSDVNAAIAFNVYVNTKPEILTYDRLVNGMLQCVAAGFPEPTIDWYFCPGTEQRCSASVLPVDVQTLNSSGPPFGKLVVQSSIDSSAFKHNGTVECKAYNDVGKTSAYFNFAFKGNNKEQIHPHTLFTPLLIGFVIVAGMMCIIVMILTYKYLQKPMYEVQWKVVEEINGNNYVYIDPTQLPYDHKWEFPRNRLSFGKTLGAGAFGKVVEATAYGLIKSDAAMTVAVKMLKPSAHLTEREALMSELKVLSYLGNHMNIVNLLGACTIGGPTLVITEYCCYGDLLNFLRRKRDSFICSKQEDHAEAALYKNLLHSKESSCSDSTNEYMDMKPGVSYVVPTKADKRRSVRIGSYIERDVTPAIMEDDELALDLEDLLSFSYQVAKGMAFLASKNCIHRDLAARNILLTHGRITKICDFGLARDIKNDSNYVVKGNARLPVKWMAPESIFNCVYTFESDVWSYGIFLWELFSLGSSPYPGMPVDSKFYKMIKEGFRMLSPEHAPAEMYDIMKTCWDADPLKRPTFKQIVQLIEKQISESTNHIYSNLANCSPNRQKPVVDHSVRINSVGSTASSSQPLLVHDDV

On to `O=c1c(O)c(-c2ccc(O)c(O)c2)oc2cc(O)ccc12` [F0, 3´,4´,7-trihydroxyflavonol, reference compound], for which the half-inhibitory concentration (IC50) in experiment [1] was determined as 28 ± 0.2 µM; in experiment [2], 2.62 µM; in experiment [3] it was 28.7 µM; in experiment [4], 33 ± 2.7 µM; in experiment [5], 3.34 µM; in experiment [6] it was 21 ± 1 µM. Moreover, the IC50 came out at 30 ± 1.1 µM in experiment [7], 1.34 µM in [8], 26 ± 1 µM in experiment [9] and 29 ± 4 µM in [10]. Besides, the selectivity index in experiment [1] was 1.1; in experiment [6] it was 1.6; in experiment [9] it was 1.2; in experiment [10] it was 1.1.
Turning to `Cc1ccc2c(=O)c(O)c(-c3cccc(Cl)c3)oc2c1` [F8, 2-(3-Chlorophenyl)-3-hydroxy-7-methyl-4H-chromen-4-one], the IC50 is 6.7 ± 1.5 µM in [1]; 7.16 µM in [2]; 23.9 µM in experiment [3]; 26 ± 3.8 µM in experiment [4]; 17.1 µM in [5]; 8.4 ± 0.4 µM in experiment [6]. The IC50 was 22 ± 0.2 µM in experiment [7], 0.54 µM in [8], 8.3 ± 2.1 µM in [9] and 22 ± 3 µM in [10]. The selectivity index was determined as 3.3 in experiment [1], 3.1 in experiment [6], 2.7 in experiment [9] and 1.1 in experiment [10]. The “DAPI (+) apoptotic cells” value is reported as 12.8% in experiment [11] (A431, treated 36 hours at IC50); 5.84% in [11] (setting [16]); 11.3% in experiment [12] (A375, treated 36 hours at IC50); 6.5% in experiment [12] (setting [17]).
In the case of `COc1cccc(-c2oc3cc(C)ccc3c(=O)c2O)c1` [F9, 3-Hydroxy-2-(3-methoxyphenyl)-7-methyl-4H-chromen-4-one], the IC50 in experiment [1] came to 9.4 ± 0.3 µM; in experiment [2], 2.95 µM; in experiment [3], 1.42 µM; in experiment [4], 26 ± 1.6 µM; in experiment [5], 1.78 µM; in experiment [6], 12 ± 0.9 µM. For the same molecule, the half-inhibitory concentration (IC50) in experiment [7] came out at 27 ± 0.3 µM; in [8], 0.12 µM; in [9], 9.2 ± 0.7 µM; in [10], 17 ± 1 µM. Further, the selectivity index was determined as 2.9 in experiment [1], 2.2 in [6], 2.9 in experiment [9] and 1.5 in experiment [10]. Further, the “inhibition of wound closure” value in experiment [13] was 28–72%. The “DAPI (+) apoptotic cells” value turned out to be 19.1% in experiment [11] (A431, treated 36 hours at IC50); 7.93% in experiment [11] (setting [16]); 18.2% in [12] (A375, treated 36 hours at IC50); 7.5% in experiment [12] (setting [17]).
Consider `O=c1c(O)c(-c2ccccc2)oc2cc(Br)ccc12` [F14, 7-Bromo-3-hydroxy-2-phenyl-4H-chromen-4-one], for which the IC50 in experiment [1] is 3.3 ± 1.3 µM; in experiment [2], 6.64 µM; in experiment [3], over 100 µM; in [4], 24 ± 0.84 µM; in [5], 5.38 µM; in [6], 15 ± 0.08 µM. The half-inhibitory concentration (IC50) in [7] stood at 24 ± 0.2 µM; in experiment [8], 0.13 µM; in [9] it was 5.3 ± 2.1 µM; in experiment [10], 22 ± 4.3 µM. The selectivity index in [1] is recorded as 7.3; in [6], 1.4; in experiment [9] it was 4.5. For the same molecule, the “DAPI (+) apoptotic cells” value in [11] (setting [16]) amounted to 6.92%; in experiment [12] (A375, treated 36 hours at IC50) it was 10.9%; in experiment [12] (setting [17]), 6.2%.
For `O=c1c(O)c(-c2cccc(Cl)c2)oc2ccc(F)cc12` [F17, 2-(3-Chlorophenyl)-6-fluoro-3-hydroxy-4H-chromen-4-one], the IC50 was 8.1 ± 1.2 µM in experiment [1]; 4.57 µM in [2]; 11.5 µM in [3]; 32 ± 0.72 µM in experiment [4]; 5.7 µM in experiment [5]; 13 ± 1 µM in experiment [6]. Moreover, the IC50 in [7] stood at 38 ± 0.8 µM; in [8], 1.74 µM; in experiment [9], 10 ± 2.6 µM; in experiment [10] it was 25 ± 3.4 µM. The selectivity index came out at 4.7 in experiment [1], 2.5 in [6] and 3.8 in experiment [9]. Also, the “inhibition of wound closure” value in experiment [13] was 28–72%. The “DAPI (+) apoptotic cells” value in [11] (A431, treated 36 hours at IC50) is given as 18.4%; in experiment [11] (setting [16]) it was 8.81%; in experiment [12] (A375, treated 36 hours at IC50), 17.7%; in experiment [12] (setting [17]) it was 6.9%.
On to `Cc1cc([N+](=O)[O-])c2oc(-c3ccc(Br)cc3)c(O)c(=O)c2c1` [F20, 2-(4-Bromophenyl)-3-hydroxy-6-methyl-8-nitro-4H-chromen-4-one], for which the “expression level of pro-apoptotic protein Bax” value in experiment [14] is “significantly increased”. In [14], the “level of anti-apoptotic protein Bcl-2” value is listed as “decreased”. Further, the “protein expression levels of cyclin A2, cyclin E2 and CDK2” value in [14] is given as “significantly suppress”. Further, the “protein expression levels of phosphorylated c-Kit” value in [14] is reported as “significantly suppressed”. Besides, in [14] (vs untreated controls), the “protein expression levels of cleaved caspases −3, −7, −8 and PARP” value is recorded as “elevated”. The IC50 is 0.12 ± 0.11 µM in [1]; 4.77 µM in experiment [2]; 35 ± 0.23 µM in [4]; over 100 µM in experiment [5]; 6.3 ± 1 µM in [6]; 34 ± 0.6 µM in experiment [7]. The figures for the IC50 in [8], in experiment [9] and in [10] were 0.09 µM, 0.2 ± 0.1 µM and 17 ± 3 µM, respectively. Besides, in experiment [3], the “inhibition of mTOR kinase activity (in words)” value is “did not substantively inhibit”. Further, the selectivity index was 5.6 in [6], about 170 in [9] and 2.1 in experiment [10]. The “scratched wound area closure (in words)” value in experiment [13] (dose-dependent) is “significantly decreased”. Further, the “percentage of colonies (in words)” value in experiment [15] is “significantly reduced”. Moreover, the “DAPI (+) apoptotic cells” value turned out to be 27.7% in [11] (A431, treated 36 hours at IC50); 14.6% in experiment [11] (setting [16]); 20.4% in experiment [12] (A375, treated 36 hours at IC50); 8.2% in [12] (setting [17]).
